In brackets after ≈: the same amount, converted by molar mass.
What was measured:
[1] = tested on: Mycobacterium tuberculosis; assay: Antitubercular activity against Mycobacterium tuberculosis H37Rv after 5 days by microplate alamar blue assay; assay type: functional; settings: for MIC: Mycobacterium tuberculosis, H37Rv, 120 h
Procedure, shortened: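 Middlebrook 7H9 broth; serial dilutions of 0.2–100 μg/mL made in the plate. Incubated at 37°C for 5 days, then 1:1 alamar blue/10% Tween 80 added and incubated 24 h. MIC is the lowest concentration that prevents the blue-to-pink change. Ethambutol and rifampicin were standards.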

[2] = Cytotoxicity against human A549 cells assessed as decrease in cell viability after 72 hrs by MTT assay; assay type: toxicity, cell-based
Procedure, shortened: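 Human A549 lung adenocarcinoma cells; viability read as cellular MTT conversion to formazan in a non-radioactive cell proliferation kit. Cisplatin was the positive control. IC50 values are means ± SEM of three independent experiments.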

[3] = biological target: T1, Enoyl-[acyl-carrier-protein] reductase [NADH] (Mycobacterium tuberculosis, UniProt P9WGR1); assay: Inhibition of His6-tagged recombinant Mycobacterium tuberculosis InhA expressed in protease-deficient Escherichia coli (BL21) using trans-2-dodecenoyl-coenzyme A as substrate assessed as NADH oxidation
T1 sequence (P9WGR1 whole entry): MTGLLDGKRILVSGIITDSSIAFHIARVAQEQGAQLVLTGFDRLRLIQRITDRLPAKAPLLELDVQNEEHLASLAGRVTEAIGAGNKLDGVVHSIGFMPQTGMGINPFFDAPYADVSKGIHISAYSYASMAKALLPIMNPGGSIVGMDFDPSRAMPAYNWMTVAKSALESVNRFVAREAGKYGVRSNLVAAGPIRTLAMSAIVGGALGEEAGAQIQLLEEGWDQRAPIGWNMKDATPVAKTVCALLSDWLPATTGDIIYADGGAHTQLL
Procedure, shortened: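 InhA-6xHis from E. coli BL21 (pHAT5/InhA), induced overnight with 1 mM IPTG at 20°C, purified on Ni-NTA and desalted. Assay at 25°C in 30 mM PIPES, 150 mM NaCl, pH 6.8, with 250 μM NADH, 50 μM DDCoA and 5% DMSO final. Compound screened at 50 μM. % inhibition taken from slopes with and without inhibitor. Triclosan was the reference.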

Structure (SMILES)	-logMIC [1]	MIC [1] [µg/mL]	IC50 at 72 h [2] [µM]	IC50 [3] [µM]
COc1ccc(NC(=O)/C(C)=N/NC(=O)c2ccc(-n3c(C)ccc3C)cc2)cc1	4.6	25 (≈ 61.8 µM)	–	–
CC[C@@H](CO)NCCN[C@@H](CC)CO [ETHAMBUTOL]	–	0.5 (≈ 2.45 µM)	–	–
C/C(CCC(=O)Nc1cccc(F)c1)=N\NC(=O)c1ccc(-n2cccc2)cc1	4.6	12.5 (≈ 31.9 µM)	–	–
C/C(CCC(=O)Nc1ccc(Cl)cc1)=N\NC(=O)c1ccc(-n2cccc2)cc1	5.5	3.12 (≈ 7.63 µM)	406	–
C/C(=N\NC(=O)c1ccc(-n2cccc2)cc1)C(=O)Nc1cccc(F)c1	4.58	12.5 (≈ 34.3 µM)	–	–
C/C(=N\NC(=O)c1ccc(-n2cccc2)cc1)C(=O)Nc1ccc(Br)cc1	5.5	3.12 (≈ 7.34 µM)	441	–
COc1cccc(NC(=O)/C(C)=N/NC(=O)c2ccc(-n3cccc3)cc2)c1	4.3	50 (≈ 133 µM)	–	–
COc1ccccc1NC(=O)CC/C(C)=N/NC(=O)c1ccc(-n2cccc2)cc1	4	100 (≈ 247 µM)	–	–
COc1ccc(NC(=O)/C(C)=N/NC(=O)c2ccc(-n3cccc3)cc2)cc1	4.3	50 (≈ 133 µM)	–	–
C/C(=N\NC(=O)c1ccc(-n2c(C)ccc2C)cc1)C(=O)Nc1ccc(Br)cc1	5.2	6.25 (≈ 13.8 µM)	–	–
C/C(=N\NC(=O)c1ccc(-n2cccc2)cc1)C(=O)Nc1c(Cl)cccc1Cl	4.6	25 (≈ 60.2 µM)	–	–
C/C(CCC(=O)Nc1ccc(F)cc1)=N\NC(=O)c1ccc(-n2cccc2)cc1	5.5	3.12 (≈ 7.95 µM)	438	7.69
C/C(=N\NC(=O)c1ccc(-n2cccc2)cc1)C(=O)Nc1ccccc1F	4.3	25 (≈ 68.6 µM)	–	–
C/C(CCC(=O)Nc1ccccc1F)=N\NC(=O)c1ccc(-n2cccc2)cc1	4.6	25 (≈ 63.7 µM)	–	–
C/C(CCC(=O)Nc1cccc(Cl)c1)=N\NC(=O)c1ccc(-n2cccc2)cc1	–	12.5 (≈ 30.6 µM)	–	–
C/C(CCC(=O)Nc1ccc(Br)cc1)=N\NC(=O)c1ccc(-n2cccc2)cc1	5.2	6.25 (≈ 13.8 µM)	–	–
NNC(=O)c1ccncc1 [ISONIAZID]	–	–	> 450	–
C/C(=N\NC(=O)c1ccc(-n2cccc2)cc1)C(=O)Nc1cc(Br)cc(Br)c1	4.9	12.5 (≈ 24.8 µM)	–	–
C/C(=N\NC(=O)c1ccc(-n2cccc2)cc1)C(=O)Nc1cccc(Br)c1	4.9	12.5 (≈ 29.4 µM)	–	–
C/C(=N\NC(=O)c1ccc(-n2cccc2)cc1)C(=O)Nc1cc(Cl)cc(Cl)c1	4.9	12.5 (≈ 30.1 µM)	–	–
C/C(CCC(=O)Nc1ccccc1Cl)=N\NC(=O)c1ccc(-n2cccc2)cc1	4.6	25 (≈ 61.1 µM)	–	–
C/C(=N\NC(=O)c1ccc(-n2c(C)ccc2C)cc1)C(=O)Nc1c(Cl)cccc1Cl	4	100 (≈ 226 µM)	–	–
CO[C@H]1/C=C/O[C@@]2(C)Oc3c(C)c(O)c4c(O)c(c(/C=N/N5CCN(C)CC5)c(O)c4c3C2=O)NC(=O)/C(C)=C\C=C\[C@H](C)[C@H](O)[C@@H](C)[C@@H](O)[C@@H](C)[C@H](OC(C)=O)[C@@H]1C [RIFAMPIN]	–	0.4 (≈ 0.486 µM)	–	–
C/C(=N\NC(=O)c1ccc(-n2cccc2)cc1)C(=O)Nc1ccc(F)cc1	5.2	6.25 (≈ 17.2 µM)	–	–
C/C(CCC(=O)Nc1cc(Cl)cc(Cl)c1)=N\NC(=O)c1ccc(-n2cccc2)cc1	4.6	25 (≈ 56.4 µM)	–	–
C/C(CCC(=O)Nc1ccccc1)=N\NC(=O)c1ccc(-n2cccc2)cc1	4.3	50 (≈ 134 µM)	–	–
C/C(CCC(=O)Nc1cccc(Br)c1)=N\NC(=O)c1ccc(-n2cccc2)cc1	4.9	–	–	–
C/C(=N/NC(=O)c1ccc(-n2cccc2)cc1)C(N)=O	4.3	50 (≈ 185 µM)	–	–
